{
  "source": "ChEMBL document CHEMBL3352693",
  "about": "“Notolutesins A-J, dolabrane-type diterpenoids from the Chinese liverwort Notoscyphus lutescens” (J Nat Prod, 2014)",
  "type_in_all_cases": "functional, cell-based",
  "key": {"[1]": {"tested_on": "DU-145", "assay": "Cytotoxicity against human DU145 cells after 24 hrs by MTT assay", "conditions": "DU-145, 24 h", "summary_of_the_method": "(§1)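 Cells seeded 24 h before treatment, then exposed continuously to a range of compound concentrations (dissolved in DMSO) for 24 h. MTT (5 mg/mL in PBS) added, 4 h at 37 °C, 5% CO2; absorbance read at 570 nm. IC50 (50% growth inhibition) derived from plotted data, untreated cells as 100%; at least three experiments. Taxol and adriamycin as positive controls.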"}, "[2]": {"tested_on": "A549", "assay": "Cytotoxicity against human A549 cells after 24 hrs by MTT assay", "conditions": "A549, 24 h", "summary_of_the_method": "as §1"}, "[3]": {"assay": "Cytotoxicity against human PC3 cells after 24 hrs by MTT assay", "conditions": "PC-3, 24 h", "summary_of_the_method": "as §1"}, "[4]": {"assay": "Cytotoxicity against human NCI-H1688 cells after 24 hrs by MTT assay", "conditions": "NCI-H1688, 24 h", "summary_of_the_method": "as §1"}},
  "note": "Where a name gives a salt, the structure may show the parent alone.",
  "data": [
    {"smiles": "COc1cccc2c1C(=O)c1c(O)c3c(c(O)c1C2=O)C[C@@](O)(C(=O)CO)C[C@@H]3O[C@H]1C[C@H](N)[C@H](O)[C@H](C)O1", "note": "[DOXORUBICIN HYDROCHLORIDE]", "values": [
      {"measurement": "IC50", "setting": "[1]", "value": 21.4, "unit": "µM"},
      {"measurement": "IC50", "setting": "[2]", "value": 23.7, "unit": "µM"},
      {"measurement": "IC50", "setting": "[3]", "value": 11.7, "unit": "µM"},
      {"measurement": "IC50", "setting": "[4]", "value": 4.22, "unit": "µM"}
    ]},
    {"smiles": "CC(=O)O[C@H]1C(=O)[C@@]2(C)[C@H]([C@H](OC(=O)c3ccccc3)[C@]3(O)C[C@H](OC(=O)[C@H](O)[C@@H](NC(=O)c4ccccc4)c4ccccc4)C(C)=C1C3(C)C)[C@]1(OC(C)=O)CO[C@@H]1C[C@@H]2O", "note": "[PACLITAXEL]", "values": [
      {"measurement": "IC50", "setting": "[1]", "value": 1.79, "unit": "µM"},
      {"measurement": "IC50", "setting": "[3]", "value": 0.94, "unit": "µM"},
      {"measurement": "IC50", "setting": "[4]", "value": 0.85, "unit": "µM"}
    ]},
    {"smiles": "C=C[C@@]1(C)CC[C@@]2(C)[C@@H](CC[C@]34COC(=O)C3=C[C@@H](O)C[C@@H]42)C1", "values": [
      {"measurement": "IC50", "setting": "[1]", "value": "> 10", "unit": "µM"},
      {"measurement": "IC50", "setting": "[2]", "value": "> 10", "unit": "µM"},
      {"measurement": "IC50", "setting": "[3]", "value": 6.2, "unit": "µM"},
      {"measurement": "IC50", "setting": "[4]", "value": "> 10", "unit": "µM"}
    ]}
  ]
}
